# Screening results: PubChem BioAssay, several laboratories
# Sampled rows, rich in hits. Any-hit rate of the full collection: about 2.1%.
# APOBEC3A inh: inhibitors of human APOBEC3A DNA deaminase; inhibition, % at 20 µM; AID 493011; P31941; hit rate 0.41% among 330,000; recombinant A3A, FAM/TAMRA ssDNA deamination fluorescence;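 active = at least 40% inhibition at 20 µM here, with at most 30% in a related deaminase screen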;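 note: plate controls were A3A with DMSO for no effect and wells lacking A3A enzyme for full effect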
# ASAP1 inh: inhibitors of human ASAP1 ArfGAP activity. inhibition, % at 16.5 µM. Q9ULH1. ASAP1-stimulated ARF1 GTP hydrolysis, GDP FP detection. hit rate 0.19% among 360,000; in the data active = inhibition above about 25%;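 note: 0% = vehicle with enzyme and substrate and 100% = no enzyme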
# Target sequence (Q9ULH1 325-724 limits assumed): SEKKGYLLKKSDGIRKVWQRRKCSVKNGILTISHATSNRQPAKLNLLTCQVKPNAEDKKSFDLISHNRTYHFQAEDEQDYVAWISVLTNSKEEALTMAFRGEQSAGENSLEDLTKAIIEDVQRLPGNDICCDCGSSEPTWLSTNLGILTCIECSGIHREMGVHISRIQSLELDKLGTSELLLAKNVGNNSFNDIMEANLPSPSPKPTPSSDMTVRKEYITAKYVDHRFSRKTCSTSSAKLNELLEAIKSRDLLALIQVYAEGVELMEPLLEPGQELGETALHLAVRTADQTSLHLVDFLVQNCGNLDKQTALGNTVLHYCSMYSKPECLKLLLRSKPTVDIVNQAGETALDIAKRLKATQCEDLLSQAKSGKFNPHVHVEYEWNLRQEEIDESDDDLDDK
# SUMO Mot1 rescue: inhibitors of SUMOylation pathway: yeast Mot1-301 growth rescue | S. cerevisiae Mot1-301 growth rescue, ATP luminescence, 38.5C; percent above DMSO median, 100 means doubled | growth rescue, % at 18.8 µM | hit rate 1% among 320,000 | AID 2716;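 active = every valid replicate shows activation above 250% relative to neutral control wells; inactive = the rest, any valid replicate at or below 250%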;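 note: OY570 slx delta 5 strain wells were the positive control but not used for scaling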
# ARFGAP1 inhibitor: inhibitors of rat ARFGAP1; Q62848; Arfgap1-stimulated ARF1 GTP hydrolysis, GDP FP detection; inhibition, % at 16.5 µM; hit rate 0.26% among 360,000; AID 651572;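 active = inhibition above a per-plate limit, mean inhibition of low control wells plus 3 SD, cut at about 25% in these data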;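 note: 0% = DMSO wells with enzyme and 100% = wells lacking Arfgap1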
# Target sequence (Q62848 1-136 limits assumed): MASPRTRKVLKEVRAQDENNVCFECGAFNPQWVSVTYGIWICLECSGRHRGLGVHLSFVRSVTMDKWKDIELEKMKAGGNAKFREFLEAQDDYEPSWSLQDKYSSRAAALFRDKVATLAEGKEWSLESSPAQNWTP
#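 Material: rat Arfgap1 GAP domain (His6, aa 1-136), purified enzyme. Also added: human ARF1(Δ1-17)-GTP substrate. Compound dosing: 16.5 µM single point, 1.26% DMSO. Timing: enzyme reaction 120 min at 25 °C after 20 min preincubation. Signal: GDP detection by fluorescence polarization. Read-out basis: percent inhibition of GAP-stimulated GDP formation, scaled between DMSO and no-Arfgap1 medians.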
# C2C12 statin: suppressors of simvastatin-induced myotoxicity in C2C12 myotubes. hit rate 0.78% among 330,000. rescue of ATP level, % at 7.49 µM. ATP luminescence, 48 h; scaled: DMSO 0, geranylgeraniol control 100. AID 602340;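 active = mean ATP rescue above about 67%, or every replicate alone reaching that limit, limit read from the data, passing the limit was not always enough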;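 note: myotubes were challenged with 10 µM simvastatin during compound exposure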
# APOBEC3G inh: APOBEC3G (human) deaminase inhibition; Q9HC16; recombinant A3G, ssDNA deamination FAM/TAMRA fluorescence; inhibition, % at 20 µM; hit rate 0.28% among 330,000;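 active = inhibition of at least 40% at 20 µM, with no more than 30% in the related APOBEC3A deaminase screen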;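 note: plate controls were DMSO wells with A3G for no effect and wells lacking A3G enzyme for full effect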
# Yeast Mot1 SUMO: SUMO pathway inhibitors in yeast Mot1-301 growth; shares compounds with SUMO Mot1 rescue; S. cerevisiae Mot1-301 galactose growth, ATP luminescence, 24 h; -100 = growth of slx-deleted rescue strain; growth activity, percent, % at 42 µM; 2,300 tested, under 10 active; AID 493004;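 active = Signal drops as the depositor expects, and the fitted half-maximal dose is no more than ten times the top valid tested dose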;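 note: more negative values mean stronger growth rescue toward the control strain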
# The depositor's hits bear a star; . = no result given; + = active, no number.
SMILES,APOBEC3A inh,ASAP1 inh,SUMO Mot1 rescue,ARFGAP1 inhibitor,C2C12 statin,APOBEC3G inh,Yeast Mot1 SUMO
CN1CCN(C(=O)[C@@H]2[C@@H](CO)[C@@H]3Cn4c(cccc4=O)[C@H]2N3S(=O)(=O)c2ccccc2F)CC1,.,.,.,.,-2.9,.,.
CN(C(=O)CSc1nnc(-c2cccc(F)c2)n1N)C1CCS(=O)(=O)C1 (centres undefined),-3.3,4.4,400.9*,4.8,.,-13.7,0.5
Nc1ccc(N2CCCCC2)c(S(=O)(=O)Nc2ccccc2Cl)c1,6.4,-3.4,.,10.8,.,6.9,.
CCCn1c(C2CCCN2c2nc(C)cs2)nc2cc(Cl)c(Cl)cc21 (centres undefined),-1.8,-6.8,-8.5,3.0,6.2,-6.4,.
CCCC#Cc1ccc2c(c1)[C@@H]1[C@@H](CCN1S(=O)(=O)c1ccc(C)cc1)[C@@H](CO)N2C,.,.,.,.,15.8,.,.
O=C(Cc1ccccn1)NCC[C@@H]1CC[C@H](NS(=O)(=O)c2ccc(F)cc2)[C@H](CO)O1,.,.,.,.,-2.2,.,.
Cc1cc(C)n(-c2ccc(C(=O)C(C#N)c3nc4ccccc4n3C)cc2)n1 (centres undefined),-5.1,-1.3,775.3*,-9.8,-47.4,1.1,0.1
C[C@H](CO)N1C[C@H](C)[C@@H](CN(C)Cc2ccc(Oc3ccccc3)cc2)Oc2ccc(NS(=O)(=O)c3ccc(Cl)cc3)cc2CC1=O,.,.,.,.,36.8,.,.
CCOC(=O)c1sc(N/N=C/c2ccc(N(C)C)cc2)nc1C,-6.1,-5.8,+,8.7,-18.4,-12.0,0.1
CN(C)c1ccc(NS(=O)(=O)c2cccc(Cl)c2)cc1,-0.8,2.8,732.8*,3.3,.,-0.1,0.2
CNC[C@H]1Oc2cc(C#CCN(C)C)ccc2S(=O)(=O)N([C@H](C)CO)C[C@H]1C,.,.,.,.,6.7,.,.
COc1cccc(S(=O)(=O)N[C@@H]2C=C[C@H](CC(=O)NCc3ccc(F)cc3)O[C@@H]2CO)c1,.,.,.,.,-10.3,.,.
O=C(NCCc1cnccn1)C1CCC(=O)N(Cc2ccc(Cl)cc2)C1 (centres undefined),0.5,5.7,523.2*,1.8,-1.3,0.1,0.2
COc1ccc(-c2cccc(C3CC=CC4C3C(=O)N(Cc3ccccc3)C4c3ccc4ccccc4c3)c2)cc1 (centres undefined),0.4,1.3,63.9,-8.9,-3.0,8.4,.
Cc1ccc(NC(=O)Cn2c(CCC(=O)O)ccc2-c2cccs2)cc1,-0.5,7.5,526.5*,0.2,-5.4,-4.3,0.2
OCC1(Cc2cccc(Cl)c2)CCCN(Cc2ccc(F)c(F)c2)C1 (centres undefined),-1.2,0.3,382.2*,0.5,-11.0,-3.8,-0.5
CCCNC(=O)c1cc2c(C(F)(F)F)nn(C)c2s1,2.1,-7.6,859.1*,-1.0,16.0,-4.1,-0.1
COc1cc(/C=N/NC2=NS(=O)(=O)c3ccccc32)cc(OC)c1OC,-5.0,11.6,629.7*,7.8,11.6,-6.6,0.2
C/C=C/c1cnc2c(c1)C(=O)N([C@@H](C)CO)C[C@@H](C)[C@H](CN(C)S(=O)(=O)c1ccccc1)O2,.,.,.,.,-1.4,.,.
COc1ccc(Nc2cc(NCCCO)c([N+](=O)[O-])c3nonc23)cc1,-1.5,9.5,382.4*,10.0,-9.9,32.5,0.2
CCCCSCCCNC(=O)Nc1cccc(OC)c1,-1.3,6.2,548.8*,-1.8,-5.0,-2.3,-0.8
CC(C)NC(=O)Nc1ccc2c(c1)CC(=O)N([C@@H](C)CO)C[C@@H](C)[C@H](CN(C)S(C)(=O)=O)O2,.,.,.,.,0.3,.,.
C[C@@H](NC(=O)C[C@@H]1C=C[C@H](NC(=O)Cc2ccccn2)[C@@H](CO)O1)c1ccccc1,.,.,.,.,-3.8,.,.
CC1CCCN(C(=O)Cc2ccc(F)cc2)C1 (centres undefined),-6.4,-1.4,407.6*,6.8,-1.0,-5.7,-0.2
COc1ccccc1CNC(=O)C[C@H]1C[C@@H]2c3cc(NS(=O)(=O)c4ccc(F)cc4)ccc3O[C@@H]2[C@H](CO)O1,.,.,.,.,-2.4,.,.
CC1Cc2ccccc2N1C(=O)CNc1cccc(S(=O)(=O)N2CCCC2)c1 (centres undefined),9.4,6.7,+,5.4,-0.2,-3.2,-0.4
COc1cccc(NC(=O)NCCc2ccc(Cl)cc2)c1,-1.6,-7.9,0.9,-8.1,9.3,-8.8,.
O=S(=O)(c1cccc(-c2nnco2)c1)N1CCCC1,2.0,11.0,+,-0.7,.,-0.9,0.3
